Compound activity deposited in PubChem by The Scripps Research Institute Molecular Screening Center.
UHRF1 binding – human UHRF1 methylated DNA binding inhibitors; UHRF1 binding to methylated oligo, TR-FRET; inhibition, % at 4.4 µM; 370,000 tested, 0.75% active; in the data active = inhibition above about 21%;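 also: UHRF1 SRA domain binding a hemimethylated CpG hairpin DNA probe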
Tn6 DDE FP – inhibitors of Tn6 peptide binding to human fibrin DD(E); P02675; Fibrin DD(E) TRITC-Tn6 fluorescence polarization displacement; inhibition, % at 8.3 µM; 370,000 tested, 0.21% active; AID 720509;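 active = inhibition above a per-campaign cutoff: mean of compounds within control limits plus 3 SD, cut at about 15% in these data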
Target sequence (P02675 whole entry, looked up): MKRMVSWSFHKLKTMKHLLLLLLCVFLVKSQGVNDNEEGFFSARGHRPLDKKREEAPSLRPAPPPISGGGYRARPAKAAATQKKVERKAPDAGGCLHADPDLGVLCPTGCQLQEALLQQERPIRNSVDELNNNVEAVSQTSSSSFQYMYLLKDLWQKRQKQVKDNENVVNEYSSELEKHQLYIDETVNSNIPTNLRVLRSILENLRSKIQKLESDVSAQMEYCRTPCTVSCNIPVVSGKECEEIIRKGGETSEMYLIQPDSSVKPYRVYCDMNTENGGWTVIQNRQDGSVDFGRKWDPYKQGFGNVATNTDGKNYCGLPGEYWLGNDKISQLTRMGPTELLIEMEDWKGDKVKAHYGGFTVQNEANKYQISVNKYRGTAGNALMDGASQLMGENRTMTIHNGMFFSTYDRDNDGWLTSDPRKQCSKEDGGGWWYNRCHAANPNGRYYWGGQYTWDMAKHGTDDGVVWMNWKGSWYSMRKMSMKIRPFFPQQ
MBD2 DNA inh – MBD2-methylated oligo binding inhibition | Q9UBB5 | inhibition, % at 4.4 µM | TR-FRET, MBD2 binding to methylated oligonucleotide | 370,000 tested, 0.31% active; in the data active = inhibition above about 13%
DDE Tn7 FP inh – inhibitors of Tn7 peptide binding to human fibrin DD(E). FP displacement of FITC-Tn7 peptide from fibrin DD(E); 0% = median of compound wells per plate. 370,000 tested, 0.13% active. inhibition, % at 8.3 µM;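 active = inhibition above the mean of compounds falling within the control limits plus 3 SD of them, cut at about 14% in these data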
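system = human fibrin DD(E) protein | quantity = DD(E) 2 µM final | medium = Tris/NaCl/CaCl2 buffer, pH 7.8 | also added = labelled Tn7 tracer, 0.1 µM | compound dosing = single point at 8.3 µM | timing = compound with protein 10 min, then 3 h after probe, room temperature | signal = FP measurement | benchmarks = Aha-Tn7 high control | repeats = one replicate per compound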
LEDGF integ inh – blocks HIV-1 LEDGF/p75-dependent DNA integration. TR-FRET IN-LEDGF/p75 DNA integration, Eu/Cy5. inhibition, % at 3.7 µM. 370,000 tested, 0.64% active. AID 743269;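 active = inhibition above the screen-wide mean plus 3 SD, cut at about 13% in these data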;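 also: signal is the Cy5 over europium emission ratio at 671 and 618 nm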
TDP2 inh – blocks human TDP2 phosphodiesterase activity; inhibition, % at 12.8 µM; 370,000 tested, 0.34% active; O95551; recombinant TDP2, T5PNP hydrolysis, p-nitrophenol absorbance 415 nm;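 active = inhibition above the mean of all tested compounds plus 3 SD, set per campaign, cut at about 25% in these data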
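System – recombinant human TDP2 · Quantity – TDP2 enzyme at 120 nM final · Doses – single concentration, 12.8 µM nominal, with 1% DMSO · Incubation – 2 h at 37 °C · Measured by – epi absorbance of p-nitrophenol freed from T5PNP by hydrolysis · Read-out – % inhibition relative to enzyme-containing and enzyme-free wells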
IN multimer act – counter-screen for LEDGF/p75 integration inhibitors: HIV-1 integrase multimerization activators | shares compounds with LEDGF integ inh | TR-FRET HIV-1 integrase multimerization, biochemical | activation, % at 7.7 µM | 2,000 tested, 17% active | AID 1053131; in the data active = activation above about 8.9%
TR-FRET interf – TR-FRET optical interference, LEDGF/p75 integration counter-screen; shares compounds with LEDGF integ inh; TR-FRET optical interference counterscreen, HIV-1 IN multimerization; inhibition, % at 7.7 µM; 2,000 tested, under 10 active; AID 1053135;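 active = inhibition above the mean over all tested compounds plus 3 SD, which no compound reached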
LEDGF integ conf – LEDGF/p75-dependent HIV-1 integration inhibition, confirmation. shares compounds with LEDGF integ inh. TR-FRET LEDGF/p75-dependent HIV-1 integration, biochemical. inhibition, % at 3.7 µM. 2,000 tested, 36% active. AID 1053136; in the data active = inhibition above about 14%
Each line names hits and unclear results; the compound was inactive in the other large screens (follow-up assays come after a bar, where shown). This is a sample that favours compounds with a hit; in the whole collection about 1.9% have one here.

O=c1cc(C(F)(F)F)nc(-n2[nH]c3c(c2=O)CCCC3)[nH]1	LEDGF integ inh 17 | IN multimer act inactive | TR-FRET interf inactive | LEDGF integ conf inactive
CCOc1ccc(C(=O)Nc2cc(-c3nc4ccccc4[nH]3)ccc2C)cc1[N+](=O)[O-]	none
CCc1ccc(-c2cc(C)no2)cc1S(=O)(=O)NCCCN1CCN(c2ccccc2)CC1	none
Oc1ccc(NCc2cccc(OCc3ccc(F)cc3)c2)cc1	LEDGF integ inh 14 | IN multimer act inactive | TR-FRET interf inactive | LEDGF integ conf 26
O=S(=O)(c1ccc2c(c1)N(Cc1ccc(Cl)cc1)C1CCCN21)N1CCOCC1 (centres undefined)	LEDGF integ inh 23 | IN multimer act inactive | TR-FRET interf inactive | LEDGF integ conf inactive
Cc1cc([N+](=O)[O-])ccc1NC(=O)Cc1ccc(F)cc1	LEDGF integ inh 85 | IN multimer act inactive | TR-FRET interf inactive | LEDGF integ conf inactive
COP(=O)(O)[C@@H](CC(C)C)NC(=O)OCc1ccccc1	none
COCC(=O)N1CCC(Oc2ccc(C(=O)NCc3cnc(C)cn3)cc2)CC1	none
C=CCN1C(=O)[C@H](CC(=O)N2CCOCC2)[C@@]2(C(=O)OCC)CCCC=C12	none
COc1ccccc1N(CC(=O)NC1CCCCC1C)S(=O)(=O)c1cccs1 (centres undefined)	LEDGF integ inh 34 | IN multimer act inactive | TR-FRET interf inactive | LEDGF integ conf inactive
CCC(CC)C(=O)OCC(=O)NC12CC3CC(CC(C3)C1)C2	LEDGF integ inh 14 | IN multimer act inactive | TR-FRET interf inactive | LEDGF integ conf inactive
CCOc1ccccc1NC(=O)CN1CCC(NC(=O)c2ccccc2C)CC1	LEDGF integ inh 21 | IN multimer act inactive | TR-FRET interf inactive | LEDGF integ conf inactive
O=C1/C(=C\c2ccc([N+](=O)[O-])cc2)CCc2ccccc21	none
COC(=O)C1=C(C)N(Cc2ccccc2C(F)(F)F)C(=NCc2cc(OC)c(OC)c(OC)c2)NC1c1cccc(Cl)c1 (centres undefined)	none
CC(=O)N1CCOCC1c1cc(C(=O)Nc2ccccc2)no1 (centres undefined)	none
Cc1ccc(C(=O)Nc2nc(-c3ccccc3)c(-c3ccccc3)o2)cc1	LEDGF integ inh 21 | IN multimer act inactive | TR-FRET interf inactive | LEDGF integ conf 23
COc1ccc2c(c1)-c1nc(NC(=O)c3ccco3)sc1CC2	none
COCCCNc1nc(SCc2ccccc2)nc2sc3c(c12)CCC3	LEDGF integ inh 14 | IN multimer act inactive | TR-FRET interf inactive | LEDGF integ conf inactive
Cc1[nH]c(=O)[nH]c1C(=O)CCCCC(=O)O	LEDGF integ inh 73 | IN multimer act inactive | TR-FRET interf inactive | LEDGF integ conf 60
Fc1cccc(Cc2c(-c3cccc(Br)c3)nc3c(Cl)cc(C(F)(F)F)cn23)c1	none
Cc1ccc(C=Nc2ccc(N(C)C)cc2)o1	LEDGF integ inh 15 | IN multimer act inactive | TR-FRET interf inactive | LEDGF integ conf inactive
CS(=O)(=O)N(CC(=O)N1CCN(c2cccc(Cl)c2)CC1)c1cccc(F)c1	LEDGF integ inh 24 | IN multimer act inactive | TR-FRET interf inactive | LEDGF integ conf inactive
C/C(=N/NC(=O)c1ccco1)c1ccc(NC(=O)c2ccc(Br)o2)cc1	none
CCCCS(=O)(=O)N1CCN(C(=O)C(=O)c2cccc(C(F)(F)F)c2)CC1	none
CCn1cnc2c(cnn2-c2ccccc2)c1=O	none
COC/C=C/C1=CC2=CC(=O)C(C)(OC(=O)c3cnc4ccccc4n3)C(=O)C2=CN1Cc1ccccc1 (centres undefined)	LEDGF integ inh 15 | IN multimer act inactive | TR-FRET interf inactive | LEDGF integ conf inactive
CCOc1ccccc1NC(=O)NNC(=O)CCn1nc(C)c([N+](=O)[O-])c1C	none
COC(=O)c1ccccc1NC1=C/C(=N\S(=O)(=O)c2cccs2)c2ccccc2C1=O	none
CC(=O)c1ccc(OC2(C)CCN(Cc3ccc4c(c3)OCCO4)C2)cc1 (centres undefined)	LEDGF integ inh 15 | IN multimer act inactive | TR-FRET interf inactive | LEDGF integ conf inactive
COCc1cc(N2CCN(C(=O)OC(C)(C)C)C[C@H]2C)ccc1N1CC[C@@H](O)C1	LEDGF integ inh 14 | IN multimer act inactive | TR-FRET interf inactive | LEDGF integ conf inactive
c1ccc(Nc2nc(-c3ccccn3)cs2)cc1	none
CS(=O)(=O)c1ccc(S(=O)(=O)NCC2CCN(C(=O)C(=O)c3cc4ccccc4o3)CC2)cc1	none
CC(C)CN1C(=O)C[C@@]2(C(=O)N(C)c3ccc(NC(=O)C(C)(C)C)cc32)C1c1ccccc1 (some centres undefined)	none
Nc1scc2c(C(=O)N/N=C/c3ccc(Cl)cc3)nn(-c3ccccc3)c(=O)c12	LEDGF integ inh 13 | IN multimer act inactive | TR-FRET interf inactive | LEDGF integ conf inactive
O=C(/C=C(\Nc1ccc(F)cc1)c1ccccc1)c1ccccc1	none
N=C1/C(=C\c2ccc(SCc3ccco3)o2)C(=O)N=C2SC=NN12	UHRF1 binding 51, LEDGF integ inh 49 | IN multimer act inactive | TR-FRET interf inactive | LEDGF integ conf 50
O=C(Cn1cncn1)NCc1ccc(Cl)cc1	LEDGF integ inh 19 | IN multimer act inactive | TR-FRET interf inactive | LEDGF integ conf inactive
O=C(NNC(=O)C1CCN(S(=O)(=O)c2ccc(Cl)cc2)CC1)c1ccc(Cl)cc1	LEDGF integ inh 84 | IN multimer act inactive | TR-FRET interf inactive | LEDGF integ conf inactive
CCOC(=O)N1CCN(C(=O)C[C@H]2C[C@@]3(C(=O)OC)C(=C[C@H](C(C)C)O[C@@H]3C3CC3)N(Cc3ccccc3)C2=O)CC1	none
COc1cc2c(cc1OC)C(C(=O)O)C(c1ccc3c(c1)OCO3)N(C)C2=O (centres undefined)	none
COC(=O)CCN1CCSCCS1(=O)=O	none
COc1ccc(C2O[C@@H](C)[C@@H]3C(=O)N4CCc5c([nH]c6ccccc56)[C@@H]4C[C@@H]3N2C)cc1 (some centres undefined)	none
COCCN1C(=O)CN(S(C)(=O)=O)CC1(C)C(=O)NCc1ccccc1 (centres undefined)	LEDGF integ inh 14 | IN multimer act inactive | TR-FRET interf inactive | LEDGF integ conf inactive
Oc1ccc(NCc2cccc(OCc3ccccc3)c2)cc1	LEDGF integ inh 16 | IN multimer act 8.9 | TR-FRET interf inactive | LEDGF integ conf 41
